In brackets after ≈: the same amount, converted by molar mass.
Tests used:
[1] = test system: Phloem; test: Phloem mobility in Ricinus communis (castor bean) seedlings phloem sap assessed as drug level at 200 uM measured 7 hr post dose by DiBAC4 indicator based flow cytometry relative to untreated control; type: ADME
[2] = test system: Phloem; test: Phloem mobility in Ricinus communis (castor bean) seedlings phloem sap assessed as drug level at 200 uM measured 3.5 hr post dose by DiBAC4 indicator based flow cytometry relative to untreated control; type: ADME
[3] = test system: Root; test: Drug metabolism in adult Ricinus communis (castor bean) roots assessed as compound conversion to fipronil at 2 mM measured 48 to 72 hr post treatment by HPLC-MS method; type: ADME; conditions: 2000 µM
Outline: (§1)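 Adult castor bean plants. On each of two fully expanded leaves, 100 mm2 of the adaxial surface was abraded with a Celite slurry, rinsed and blotted dry. 200 μL of aqueous GTF in 0.1% Tween 80/10% acetone was applied per leaf; vehicle alone served as control. After 48 and 72 h, plants were cut into apical leaves, upper stem, lower stem and roots (three replicates). 2 g tissue was acetone-extracted with 15 min sonication. Fipronil was quantified by C18 HPLC (acetonitrile/water 50:50, 1.0 mL/min, 210 nm) against external calibration.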

[4] = test system: Lower stem; test: Drug metabolism in adult Ricinus communis (castor bean) lower stem assessed as compound conversion to fipronil at 2 mM measured 48 to 72 hr post treatment by HPLC-MS method; type: ADME; conditions: 2000 µM; outline: as §1
[5] = test system: Apical leaf; test: Drug metabolism in adult Ricinus communis (castor bean) apical leaves assessed as compound conversion to fipronil at 2 mM measured 48 to 72 hr post treatment; type: ADME; conditions: 2000 µM; outline: as §1
[6] = test system: Upper stem; test: Drug metabolism in adult Ricinus communis (castor bean) upper stem assessed as compound conversion to fipronil at 2 mM measured 48 to 72 hr post treatment; type: ADME; conditions: 2000 µM; outline: as §1
[7] = test system: Phloem; test: Phloem mobility in Ricinus communis (castor bean) seedlings phloem sap assessed as drug level at 200 uM by HPLC-MS method; type: ADME
Outline: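 Six-day castor bean seedlings, endosperm removed. After 1 h the hypocotyl was severed and phloem sap collected from the upper hypocotyl. Sap was analysed by C18 HPLC (acetonitrile/water 50:50, 1.0 mL/min, 210 nm, 25 °C) with external calibration; identity was confirmed by positive-ion APCI-MS.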

[8] = test system: Root; test: Drug metabolism in adult Ricinus communis (castor bean) roots assessed as compound conversion to fipronil at 2 mM measured 48 to 72 hr post treatment; type: ADME; conditions: 2000 µM; outline: as §1
[9] = test system: Apical leaf; test: Drug metabolism in adult Ricinus communis (castor bean) apical leaves assessed as compound conversion to fipronil at 2 mM measured 48 to 72 hr post treatment by HPLC-MS method; type: ADME; conditions: 2000 µM; outline: as §1
[10] = test system: Upper stem; test: Drug metabolism in adult Ricinus communis (castor bean) upper stem assessed as compound conversion to fipronil at 2 mM measured 48 to 72 hr post treatment by HPLC-MS method; type: ADME; conditions: 2000 µM; outline: as §1
[11] = test system: Phloem; test: Phloem mobility in Ricinus communis (castor bean) seedlings phloem sap assessed as drug level at 200 uM measured 8 hr post dose by DiBAC4 indicator based flow cytometry; type: ADME
Outline: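 Protoplasts from cotyledons were isolated by 4 h digestion at 28 °C in cellulase/pectinase with 0.6 M mannitol and MES pH 5.8. They were suspended in buffer with 200 μM compound, or none for control, and shaken at 28 °C for 8 h. Every 2 h, samples were stained with 2 μM DiBAC4(3) for 30 min. Fluorescence of 20000 viable cells was read by flow cytometry (ex 488/em 530 nm) and expressed relative to fresh cells; n = 3, Duncan's test.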

[12] = test system: Lower stem; test: Drug metabolism in adult Ricinus communis (castor bean) lower stem assessed as compound conversion to fipronil at 2 mM measured 48 to 72 hr post treatment; type: ADME; conditions: 2000 µM; outline: as §1
[13] = test system: Plutella xylostella; test: Insecticidal activity against Plutella xylostella (diamondback moth) third-instar larvae measured 24 hr post dose by leaf disk dipping assay; type: functional; conditions: foliar
Outline: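 Third-instar larvae, leaf disk dip. Compounds were dissolved in acetone and suspended in water with 0.1% Tween 80. 5.5 cm leaf disks were dipped 30 s and air-dried 2 h, then 10 larvae were placed per dish. Control was 10% acetone/0.1% Tween 80. Incubation at 26 ± 2 °C, 70% RH, 16:8 h light/dark; five replicates. Mortality was scored at 24 h and LC50 derived with 95% confidence limits.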

Compound | fold change (FC) [1] | fold change (FC) [2] | Drug metabolism [3] | Drug metabolism [4] | Drug metabolism [5] | Drug metabolism [6] | Drug mobility [7] | Drug metabolism [8] | Drug metabolism [9] | Drug metabolism [10] | Drug mobility [11] | Drug metabolism [12] | LC50 [13] [µg/mL]
N#Cc1nn(-c2c(Cl)cc(C(F)(F)F)cc2Cl)c(NCc2cn([C@@H]3O[C@H](CO)[C@@H](O)[C@H](O)[C@H]3O)nn2)c1[S+]([O-])C(F)(F)F (stereo not given in full) | 0.45 | 0.25 | Active | Active | Active | Active | Active | Active | Active | Active | Active | Active | 
N#Cc1nn(-c2c(Cl)cc(C(F)(F)F)cc2Cl)c(N)c1[S+]([O-])C(F)(F)F (stereo not given) [FIPRONIL] |  |  |  |  |  |  | Not Active |  |  |  | Not Active |  | 21.4 (≈ 48.9 µM)
